These results are taken from ChEMBL document CHEMBL1124959, “Synthesis of peptidyl fluoromethyl ketones and peptidyl alpha-keto esters as inhibitors of porcine pancreatic elastase, human neutrophil elastase, and rat and human neutrophil cathepsin G” (J Med Chem, 1990).

Structures are written as SMILES. Peptide text beside a SMILES is read from it. * marks the point of attachment. Dansyl = CN(C)c1cccc2c(S(=O)(=O)*)cccc12; MeOSuc = COC(=O)CCC(=O)*; Cbz = O=C(OCc1ccccc1)*; Boc = CC(C)(C)OC(=O)*; CF3 = FC(F)(F)* Some results are limits rather than exact numbers.

The target in one assay is T1, Pancreatic elastase (Sus scrofa, UniProt P08419+P00772). The assay is described as follows: Binding affinity against porcine pancreatic Elastase. It counts as protein assay. In outline:
(§1)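 Porcine pancreatic elastase was followed spectrophotometrically at 410 nm, 37 °C, with Suc-Ala-Pro-Ala-p-nitroanilide in pH 8.0 buffer (0.1 M NaCl, 0.01 M HEPES, 0.01 M Tris, 0.1% PEG 6000). Paired runs were done: enzyme added last, or enzyme preincubated with inhibitor before substrate. Only data up to 10% substrate consumption were used. K_i* came from steady-state rates fitted to competitive inhibition.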
`CC(=O)N1CCC[C@H]1C(=O)N[C@@H](C)C(=O)N1CCC[C@H]1C(=O)N[C@@H](C)C(=O)C(=O)O`: the Ki (usually the equilibrium dissociation constant of an inhibitor or competing ligand from its target) was found to be 690 nM. This counts as sub-micromolar.

Regarding `CC(=O)N1CCC[C@H]1C(=O)N[C@@H](C)C(=O)N1CCC[C@H]1C(=O)N[C@@H](C)C=O` (Ac-PAPA-aldehyde), the Ki was 800 nM.

The next assay has as its target T2, Cathepsin G (Homo sapiens, UniProt P08311).
T2 sequence (P08311 whole entry): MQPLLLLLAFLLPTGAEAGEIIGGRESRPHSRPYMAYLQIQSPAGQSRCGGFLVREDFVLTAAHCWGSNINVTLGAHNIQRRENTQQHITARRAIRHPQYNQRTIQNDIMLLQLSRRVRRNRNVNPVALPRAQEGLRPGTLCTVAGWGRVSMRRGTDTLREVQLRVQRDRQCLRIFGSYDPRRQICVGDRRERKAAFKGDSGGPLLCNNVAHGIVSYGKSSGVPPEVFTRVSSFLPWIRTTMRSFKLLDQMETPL
Nature of the assay: Binding affinity against human Cathepsin G. In outline: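 Cathepsin G came from neutrophil granule extracts of sputum or, for rat, peritoneal lavage, extracted in 1 M NaCl/0.1% Brij 35 acetate buffer, pH 5.5. K_i = [I]/(v0/v1 − 1), using equilibrium velocity when binding was slow.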
Turning to `COC(=O)CCC(=O)N[C@H](C(=O)N1CCC[C@H]1C(=O)N[C@@H](Cc1ccccc1)C(=O)C(=O)OC)C(C)C`, the Ki stood at 1100 nM.

On to `CC(C)[C@H](NC(=O)[C@@H]1CCCN1C(=O)[C@H](C)NC(=O)[C@H](C)NS(=O)(=O)c1cccc2c(N(C)C)cccc12)C(=O)C(F)(F)F` (Dansyl-AAPV-CF3), for which the inhibition constant Ki is > 600000 nM.

Consider `CC(=O)N[C@@H](C)C(=O)N[C@@H](C)C(=O)N1CCC[C@H]1C(=O)N[C@@H](C)C(=O)C(F)(F)F` (Ac-AAPA-CF3), for which the Ki was > 800000 nM.

`COC(=O)CCC(=O)N[C@H](C(=O)N1CCC[C@H]1C(=O)N[C@@H](Cc1ccccc1)C(=O)C(F)(F)F)C(C)C` (MeOSuc-Val-Pro-Phe-CF3): the affinity corresponds to a Ki of 3000 nM.

The target in a further assay is T3, Neutrophil elastase (Homo sapiens, UniProt P08246).
T3 sequence (P08246 whole entry): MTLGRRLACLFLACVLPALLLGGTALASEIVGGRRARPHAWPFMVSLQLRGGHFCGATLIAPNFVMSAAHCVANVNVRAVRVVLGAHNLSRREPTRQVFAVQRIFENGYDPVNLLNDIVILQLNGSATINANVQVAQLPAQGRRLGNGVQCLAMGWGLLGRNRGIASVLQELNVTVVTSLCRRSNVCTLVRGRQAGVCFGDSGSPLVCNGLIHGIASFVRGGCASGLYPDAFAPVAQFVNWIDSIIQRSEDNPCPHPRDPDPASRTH
Nature of the assay: Binding affinity against human Elastase for less active diasteriomer. In short, it runs like this: (§2)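 Human neutrophil elastase purified from purulent sputum. Activity was read at 410 nm (p-nitroaniline) at 37 °C with MeO-Suc-Ala-Ala-Pro-Val-p-nitroanilide in 0.1 M NaCl, 0.01 M HEPES, 0.01 M Tris, 0.1% PEG 6000, pH 8.0, 1.25% DMSO. Paired assays were run, one adding enzyme last and one preincubating enzyme with inhibitor. Data were limited to ≤10% substrate use. Steady-state K_i* came from the competitive inhibition equation.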
The compound `CC(C)[C@H](NC(=O)[C@@H]1CCCN1C(=O)[C@H](C)NC(=O)[C@H](C)NS(=O)(=O)c1cccc2c(N(C)C)cccc12)C(=O)C(F)(F)F` (Dansyl-AAPV-CF3) yielded a Ki of 110 nM.

A further assay addresses T1, Pancreatic elastase. Nature of the assay: Binding affinity for porcine Elastase. It counts as protein assay. In outline: as §1
The compound `CC(C)[C@H](NC(=O)[C@@H]1CCCN1C(=O)[C@H](Cc1ccccc1)NC(=O)OC(C)(C)C)C(=O)C(F)(F)F` (Boc-Phe-Pro-Val-CF3) returned a Ki of 1800 nM.

`COC(=O)CCC(=O)N[C@@H](C)C(=O)N[C@@H](C)C(=O)N1CCC[C@H]1C(=O)N[C@H](C(=O)C(=O)OC)C(C)C`: the inhibition constant (Ki) amounted to 680 nM. Compared with the last compound, the Ki is about 2.6-fold lower.

In the case of `COC(=O)CCC(=O)N[C@@H](C)C(=O)N[C@@H](C)C(=O)N1CCC[C@H]1C(=O)N[C@H](C(=O)C(F)(F)F)C(C)C` (MeOSuc-AAPV-CF3), the Ki was determined as 33 nM. This Ki is about 21-fold lower than that of the compound before.

`CC(C)[C@H](NC(=O)[C@@H]1CCCN1C(=O)[C@H](C)NC(=O)[C@H](C)NC(=O)OC(C)(C)C)C(=O)C(F)(F)F` (Boc-AAPV-CF3) gave a Ki of 32 nM.

`CC(=O)N1CCC[C@H]1C(=O)N[C@@H](C)C(=O)N1CCC[C@H]1C(=O)N[C@@H](C)C(=O)C(F)(F)F` (Ac-PAPA-CF3) came in with a Ki of 240 nM.

Turning to `CC(C)[C@H](NC(=O)[C@@H]1CCCN1C(=O)[C@H](C)NC(=O)[C@H](C)NS(=O)(=O)c1cccc2c(N(C)C)cccc12)C(=O)C(F)(F)F` (Dansyl-AAPV-CF3), the Ki was found to be 88 nM. Against the preceding compound, the Ki is about 2.7-fold lower.

Compound `CC(=O)N[C@@H](C)C(=O)N[C@@H](C)C(=O)N1CCC[C@H]1C(=O)N[C@@H](C)C(=O)C(F)(F)F` (Ac-AAPA-CF3) gave a Ki of 150 nM.

On to `COC(=O)CCC(=O)N[C@H](Cc1ccccc1)C(=O)N1CCC[C@H]1C(=O)N[C@H](C(=O)C(F)(F)F)C(C)C`, for which the Ki amounted to 28000 nM.

On to `COC(=O)C(=O)[C@H](C)NC(=O)[C@@H]1CCCN1C(=O)[C@H](C)NC(=O)[C@@H]1CCCN1C(C)=O`, for which the Ki came out at 29 nM.

Turning to `COC(=O)CCC(=O)NCCCC[C@H](NS(=O)(=O)C12CC3CC(CC(C3)C1)C2)C(=O)N1CCC[C@H]1C(=O)N[C@H](C(=O)C(F)(F)F)C(C)C`, the inhibition constant Ki came out at 15 nM.

On to `CCOC(=O)C(F)(F)C(=O)[C@@H](NC(=O)[C@@H]1CCCN1C(=O)[C@H](C)NC(=O)[C@H](C)NC(=O)CCC(=O)OC)C(C)C`, for which the Ki was determined as 9900 nM.

As to `CCOC(=O)C(=O)[C@H](C)NC(=O)[C@H](C)NC(=O)[C@H](C)NC(=O)[C@H](C)NC(=O)OCc1ccccc1`, the inhibition constant (Ki) stood at 140 nM.

The next assay has as its target T3, Neutrophil elastase. The assay is described as follows: Binding affinity against human Neutrophil Elastase. In outline: as §2
`CC(=O)N1CCC[C@H]1C(=O)N[C@@H](C)C(=O)N1CCC[C@H]1C(=O)N[C@@H](C)C(=O)C(=O)O` gave a Ki of 66000 nM. In other words, the double-digit micromolar range.

A further assay deals with T3, Neutrophil elastase. The assay is described as follows: Binding affinity against human leukocyte Elastase.
Regarding `CC(C)[C@H](NC(=O)[C@H](CCCCNC(=O)OCc1ccccc1)NC(=O)OCc1ccccc1)C(=O)N1CCC[C@H]1C(=O)N[C@H](C(=O)C(F)(F)F)C(C)C` (Cbz-K(Cbz)VPV-CF3), the inhibition constant (Ki) was < 0.1 nM.

For the next assay, the target named is Chymotrypsinogen B (Homo sapiens, UniProt P17538). Nature of the assay: Binding affinity against alpha-chymotrypsin.
Sequence of Chymotrypsinogen B (P17538 34-164 limits assumed, other chains not shown): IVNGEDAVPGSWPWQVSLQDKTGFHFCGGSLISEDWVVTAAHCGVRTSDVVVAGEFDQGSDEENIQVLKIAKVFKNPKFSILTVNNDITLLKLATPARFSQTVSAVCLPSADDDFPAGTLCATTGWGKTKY
Sequence of Chymotrypsinogen B (P17538 167-263 limits assumed, other chains not shown): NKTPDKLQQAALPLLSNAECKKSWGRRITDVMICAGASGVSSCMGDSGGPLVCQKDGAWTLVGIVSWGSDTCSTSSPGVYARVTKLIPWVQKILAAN
Turning to `COC(=O)CCC(=O)N[C@@H](C)C(=O)N[C@@H](C)C(=O)N1CCC[C@H]1C(=O)N[C@@H](Cc1ccccc1)C(=O)C(F)(F)F` (MeOSuc-AAPF-CF3), the Ki worked out at 17 nM. That is a double-digit nanomolar value.

`COC(=O)CCC(=O)N[C@@H](C)C(=O)N[C@@H](C)C(=O)N1CCC[C@H]1C(=O)N[C@@H](Cc1ccccc1)C(=O)C(=O)OC` showed a Ki of 79 nM.

The next assay concerns the target T3, Neutrophil elastase. The assay is described as follows: Binding affinity against human Elastase for more active diasteriomer.
Turning to `CC(C)[C@H](NC(=O)[C@@H]1CCCN1C(=O)[C@H](C)NC(=O)[C@H](C)NS(=O)(=O)c1cccc2c(N(C)C)cccc12)C(=O)C(F)(F)F` (Dansyl-AAPV-CF3), the affinity, expressed as Ki, was 6.3 nM. This counts as single-digit nanomolar.
